# High-throughput results deposited in PubChem BioAssay by several laboratories.
# MC4R antag cAMP – MC4R antagonists of cAMP signaling, primary screen, cell-based, TR-FRET, antagonist arm of biased-ligand search; Melanocortin receptor 4 (Homo sapiens), P32245; MC4R-expressing cells, MTII-stimulated cAMP, LANCE TR-FRET; inhibition, % at 6.5 µM; 360,000 compounds, 0.48% hits; AID 540295, 2011;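 active = inhibition above its plate's cutoff, the mean of tested wells on that plate plus 3 SD, cut at about 29% in these data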;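 note: 0% = Melanotan II alone and 100% = Melanotan II plus saturating MCL0020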
#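 Material – human MC4R-expressing U2OS cells · Repeats – no replicates · Detection – TR-FRET with Eu-cAMP and labeled anti-cAMP, 671 nm · Times – compound 30 min, challenge 1 h, detection 1 h · Compound – single nominal compound dose of 6.5 µM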
# TMEM16A act – TMEM16A chloride channel activators or potentiators, primary screen, cell-based, HTS; Anoctamin-1 (Mus musculus), Q8BHY3; HEK293 TMEM16A/YFP-H148Q/I152L, iodide quench fluorescence; hits give low values; B-score at 10 µM; 340,000 compounds, 0.3% hits; AID 623877, 2012;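 active = fluorescence-ratio B-score plate-corrected deviation score at least 3 library SD below zero, with starting fluorescence score within 5 deviations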;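 note: channel opened by trigger with iodide after compound preincubation; score built on the fluorescence ratio of max minus min over baseline; more negative score means more quench and so TMEM16A activation or potentiation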
# Target sequence (Q8BHY3 whole entry, looked up): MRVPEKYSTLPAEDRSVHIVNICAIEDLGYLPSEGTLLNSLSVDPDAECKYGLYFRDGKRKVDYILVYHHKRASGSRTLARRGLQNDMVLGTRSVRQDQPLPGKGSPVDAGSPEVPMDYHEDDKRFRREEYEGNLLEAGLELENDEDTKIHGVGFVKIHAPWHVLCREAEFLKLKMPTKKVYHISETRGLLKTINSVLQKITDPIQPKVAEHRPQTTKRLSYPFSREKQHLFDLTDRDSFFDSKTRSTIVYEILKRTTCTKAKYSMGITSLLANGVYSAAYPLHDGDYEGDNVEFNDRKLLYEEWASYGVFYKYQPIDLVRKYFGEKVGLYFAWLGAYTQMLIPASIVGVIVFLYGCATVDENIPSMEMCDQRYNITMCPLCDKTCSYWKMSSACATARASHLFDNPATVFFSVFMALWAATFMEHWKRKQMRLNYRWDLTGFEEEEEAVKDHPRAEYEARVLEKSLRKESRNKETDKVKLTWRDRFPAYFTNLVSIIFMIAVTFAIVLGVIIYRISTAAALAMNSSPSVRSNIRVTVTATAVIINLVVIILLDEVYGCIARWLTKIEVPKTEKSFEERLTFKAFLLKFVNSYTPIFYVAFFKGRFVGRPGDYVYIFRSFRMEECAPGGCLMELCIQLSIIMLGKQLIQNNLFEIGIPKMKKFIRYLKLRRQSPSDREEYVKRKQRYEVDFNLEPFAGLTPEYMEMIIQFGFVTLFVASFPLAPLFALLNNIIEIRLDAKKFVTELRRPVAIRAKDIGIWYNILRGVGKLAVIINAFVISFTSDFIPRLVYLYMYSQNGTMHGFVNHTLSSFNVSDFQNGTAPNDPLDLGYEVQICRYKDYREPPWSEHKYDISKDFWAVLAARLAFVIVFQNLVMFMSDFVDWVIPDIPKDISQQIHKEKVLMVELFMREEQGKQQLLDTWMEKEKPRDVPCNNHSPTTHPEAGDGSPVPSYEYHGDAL
# TMEM16A inh – TMEM16A chloride channel inhibitors, primary screen, cell-based, HTS; Anoctamin-1 (Mus musculus), Q8BHY3; HEK293 TMEM16A/YFP iodide influx fluorescence, ionomycin; normalized B-score (activity score, 25-100; higher = stronger inhibition) at 10 µM; 310,000 compounds, 1.2% hits; AID 588511, 2011;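 active = ratio plate-corrected score three or more library SD toward inhibition, starting fluorescence score within five deviations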;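 note: score derived from kinetic fluorescence span divided by baseline fluorescence per well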
# CSC inhib – cancer stem cell viability inhibitors, primary screen, luminescence; cancer stem cell-like cells viability; inhibition, % at 7.5 µM; 300,000 compounds, 1.1% hits; in the data active = inhibition above about 75%; tested in HMLE shEcad cells
# Beta apoptosis – inhibitors of cytokine-induced beta cell apoptosis, primary screen, luminescence; INS-1E cytokine-induced death, ATP luminescence, 48 h; percent of positive-control rescue, neutral wells zero; 300,000 compounds, 0.8% hits; protection from apoptosis, % (no concentration beside the values);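 active = Every replicate reaches about 75%, or at least half do and their mean reaches it too, limit read from the data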;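 note: 0% = cytokine-treated negative control wells and 100% = positive control rescue; higher means more ATP so stronger rescue from cytokine killing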
# MC4R ag barr – MC4R agonists recruiting beta-arrestin, primary screen, cell-based, luminescence, agonist arm of biased-ligand search | 360,000 compounds, 0.98% hits | U2OS MC4R beta-arrestin complementation; percent of melanotan II response, DMSO zero | activation, % at 8.9 µM | Melanocortin receptor 4 (Homo sapiens), P32245 | AID 540308, 2011;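 active = activation above a per-plate cutoff, the mean activation of sample wells on that plate plus 3 SD, cut at about 8% in these data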
# An asterisk follows results filed as active; i = inactive; x = no result shown. Compounds with a hit are over-represented: about 3.8% of the library has one in this group of screens.
SMILES,MC4R antag cAMP,TMEM16A act,TMEM16A inh,CSC inhib,Beta apoptosis,MC4R ag barr
O=C(O)c1cccc(-c2ccccc2)c1O,-5,i,x,x,x,-2
Cc1ccc(NC(=O)c2c(-c3c(F)cccc3Cl)noc2C)cc1F,5,i,i,5,96*,3
O=C(O)c1ccccc1C(=O)Nn1cnnc1,5,i,i,0,-6,-1
C(#Cc1ccccc1)C[N+]1(CC#Cc2cccc3ccccc23)CCCC1,7,i,i,15,77*,0
COc1ccccc1OC(=O)c1cc2ccccc2oc1=O,-4,i,i,-9,-9,-2
Cc1ccc(NC(=S)NNC(=S)Nc2cccc(C(F)(F)F)c2)cc1,9,i,i,48,14,-1
COc1ccc(-c2nnc(SCC(=O)N3CCCC3=O)n2N)cc1OC,0,i,x,6,-2,-3
CCCCCCSC1=C(C#N)C(c2ccccc2)CC(=O)N1 (stereo unspecified),7,i,i,5,-9,10*
COc1ccc(OCC(O)Cn2cnc(-c3ccc(Br)cc3)c2)cc1 (stereo unspecified),4,i,i,0,7,1
Cc1cc(Nc2cccc(F)c2)nc(-c2ccccc2O)n1,-3,i,i,102*,1,1
Cc1ccc(-c2csc(NC(=O)c3ccc(C)o3)n2)cc1,15,i,i,x,x,2
O=C(NCc1cccnc1)/C(=C/c1ccc(-c2ccc(Cl)cc2)o1)S(=O)(=O)c1ccccc1,4,i,i,110*,104*,0
Cc1ccc(C(=O)C[n+]2cc(-c3ccc(C)cc3)n3c2CCCCC3)cc1,2,i,i,10,125*,-2
COCC(O)Cn1ccnc1[N+](=O)[O-] (stereo unspecified),0,x,x,x,x,-2
CN(C)c1ccc(C=c2c3ccccc3n3c2c2ccccc2[n+]3C)cc1,4,i,x,x,x,14*
CCOC(=O)c1sc(NC(=O)Nc2ccc(Cl)cc2)cc1C,3,i,i,70,89*,-1
C#CCOCCOCCOCCNc1nc(N2CCN(C(=O)CCCCCCCCCCNC(=O)[C@H]([C@@H](C)CC)n3cc(CCCCN=C(N)N)nn3)CC2)nc(N2CCN(C(=O)CCCCCCCCCCNC(=O)[C@H](CCCCN)n3cc(C[C@@H](C)CC)nn3)CC2)n1,x,x,i,102*,98*,x
Nc1ccc(-c2cc(-c3cccc(N)c3)nc(-c3ccccc3)n2)cc1,4,i,i,84*,-9,0
CCOC(=O)c1cccnc1SCc1cc(=O)n2ccccc2n1,7,i,25*,-6,-1,-1
CNc1ccc(/C=C\CCCO)cn1,5,x,x,x,x,0
c1ccc2c(c1)nc(N1CCOCC1)c1ccccc12,3,i,i,-3,-4,-1
Cc1cccc2nc(COc3ccc(-c4ccccc4)cc3)cn12,x,x,100*,52,x,x
COc1cccc2cc3c(=O)oc4ccccc4c3nc12,-4,-12*,i,-7,0,0
